Our source for the Concentration, MIC and Stain index values is ChEMBL document CHEMBL1122519, “Bispyridinamines: a new class of topical antimicrobial agents as inhibitors of dental plaque” (1984).

A value given as a limit tells only on which side of the number the result lay.

One assay has as its system Actinomyces viscosus. Description: Compound is evaluated for minimal bactericidal concentration against plaque formation for Actinomyces viscosus. It is filed as functional, organism-based. An outline of the steps:
(§1)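 Preformed in vitro plaques of S. mutans NCTC 10449 or A. viscosus M-100 were grown on ceramic hydroxylapatite under anaerobic conditions at 37 °C in sucrose-supplemented medium. Plaques were immersed for 30 min at 37 °C in compound at 0.3–20 mM, rinsed, and moved to broth containing bromocresol purple. Kill was judged by no acid production, no turbidity increase and no growth on plating at 48 h. Plaques were run in quadruplicate.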

Assay [1] concerns Escherichia coli. Description: Antimicrobial minimum inhibitory concentration against Escherichia coli AB1932-1. It is filed as functional. An outline of the steps:
(§2)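 Serial twofold tube dilution in tryptose phosphate broth. Each compound was prepared as a 1000 μg/mL aqueous stock and diluted in double-strength broth, then 2×10^5 cells were added. Tubes were incubated aerobically at 37 °C for 24 h. The MIC was taken as the lowest concentration with no visible growth.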

Assay [2] relates to Escherichia coli. Description: Minimum inhibitory concentration against Escherichia coli (Vogel). It is filed as functional. An outline of the steps: as §2
Assay [3] deals with Escherichia coli. Description: Antimicrobial minimum inhibitory concentration against Escherichia coli 100/B22. The assay is classed as functional. An outline of the steps: as §2
Another assay has as its system Klebsiella pneumoniae. Description: Minimum inhibitory concentration against Klebsiella pneumonia 39645. The assay is classed as functional. An outline of the steps:
as §2

The next assay deals with Proteus mirabilis. Description: Minimum antimicrobial inhibitory concentration against Proteus mirabilis MGH-1. It is filed as functional. An outline of the steps: as §2
In the next assay the test system is Pseudomonas aeruginosa. Description: Minimum antimicrobial inhibitory concentration against Pseudomonas aeruginosa MGH-2. The assay is classed as functional. An outline of the steps: as §2
The next assay deals with Staphylococcus aureus. Description: Minimum antimicrobial inhibitory concentration against Staphylococcus aureus. The assay is classed as functional. An outline of the steps: as §2
For assay [4], the system named is Streptococcus mutans. Description: Compound is evaluated for minimal bactericidal concentration against plaque formation for Streptococcus mutans. It is filed as functional, organism-based. An outline of the steps:
as §1

The subject of assay [5] is Streptococcus mutans. Description: Minimum plaque inhibitory concentration using a standard test organism, Streptococcus mutans OMZ-61. It is filed as functional, organism-based. An outline of the steps: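 Ceramic hydroxylapatite plates were soaked twice for 1 min each in compound at […] (aqueous), air-dried and rinsed, then hung in sucrose beef-extract medium (pH 7.0) inoculated with late-log S. mutans OMZ-61. Incubation was anaerobic at 37 °C for 24 h, and treatment plus reinoculation were repeated for a second 24 h. Plaque was stained with 1% FD&C Red No. 3 and scored visually. The value is the lowest concentration giving no plaque while medium growth matched control.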

Assay [6] is described as follows: Compound is evaluated for stain index. It is filed as functional. An outline of the steps: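 Ratio of the minimum concentration staining a plaque-free ceramic hydroxylapatite plate to the minimum plaque-inhibiting concentration, both run under the same conditions. Plates got two 1-min soaks (0.1–0.001%), each followed by air-drying, then a water rinse. They were then held 24 h anaerobically at 37 °C in sucrose beef-extract medium, with or without S. mutans OMZ-61, repeated once. Staining was 1-min 1% FD&C Red No. 3, scored visually.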

As to `CCCCCCCN=c1ccn(CCCCCCCCCCCCn2ccc(=NCCCCCCC)cc2)cc1.Cl.Cl`, the Concentration in the assay with Actinomyces viscosus stood at 2.81 mM; in the assay with Streptococcus mutans [4] it was 2.81 mM; in the assay on Streptococcus mutans [5], 0.003%. Besides, the MIC against Escherichia coli [1] worked out at 1 µg/mL; in the assay on Escherichia coli [2], 0.5 µg/mL; with Escherichia coli [3], 0.5 µg/mL; against Klebsiella pneumoniae it was 2 µg/mL; with Proteus mirabilis, 2 µg/mL; in the assay with Pseudomonas aeruginosa, 3.9 µg/mL. Further, inhibition of growth against Staphylococcus aureus (MIC) required 0.2 µg/mL. This compound also showed a Stain index in assay [6] of 10.
In the case of `Br.Br.CCCCCCCCCN=c1ccn(CCCCCCCCCCCCn2ccc(=NCCCCCCCCC)cc2)cc1`, the Concentration amounted to 2.6 mM in the assay on Actinomyces viscosus, 1.3 mM in the assay with Streptococcus mutans [4] and 0.01% with Streptococcus mutans [5]. For the same compound, the minimum inhibitory concentration (MIC) stood at 7.8 µg/mL against Escherichia coli [1]; 3.9 µg/mL with Escherichia coli [2]; 3.9 µg/mL in the assay with Escherichia coli [3]; 3.9 µg/mL with Klebsiella pneumoniae; 3.9 µg/mL in the assay on Proteus mirabilis; 3.9 µg/mL in the assay on Pseudomonas aeruginosa. Further, the MIC in the assay with Staphylococcus aureus is 2 µg/mL. For the same compound, the Stain index in [6] turned out to be 1.
Take `Br.Br.CCCCCCCCN=c1ccn(CCCCCCCCCCCCn2ccc(=NCCCCCCCC)cc2)cc1`: the Concentration came out at 1.35 mM in the assay on Actinomyces viscosus, 2.7 mM in the assay with Streptococcus mutans [4] and 0.005% in the assay on Streptococcus mutans [5]. For the same compound, the minimum inhibitory concentration (MIC) was 2 µg/mL in the assay on Escherichia coli [1]; 2 µg/mL with Escherichia coli [2]; 2 µg/mL in the assay on Escherichia coli [3]; 1 µg/mL against Klebsiella pneumoniae; 2 µg/mL against Proteus mirabilis; 2 µg/mL with Pseudomonas aeruginosa. 0.5 µg/mL was the least that counted as inhibitory with Staphylococcus aureus (MIC). Moreover, in assay [6], the Stain index is 10.
Take `CCCCCCCCCN=c1ccn(CCCCCCn2ccc(=NCCCCCCCCC)cc2)cc1.Cl.Cl`: the figures for the Concentration in the assay with Actinomyces viscosus, in the assay with Streptococcus mutans [4] and with Streptococcus mutans [5] were 7.3 mM, 7.3 mM and 0.01%, respectively. For the same compound, the minimum inhibitory concentration (MIC) was 2 µg/mL against Escherichia coli [1]; 2 µg/mL in the assay on Escherichia coli [2]; 2 µg/mL in the assay on Escherichia coli [3]; 3.9 µg/mL with Klebsiella pneumoniae; 7.8 µg/mL against Proteus mirabilis; 15.6 µg/mL in the assay with Pseudomonas aeruginosa. Further, the minimum inhibitory concentration (MIC) against Staphylococcus aureus was found to be 1 µg/mL. The Stain index in [6] worked out at 1.
For `CCCCCCCCN=c1ccn(CCCCCCCCn2ccc(=NCCCCCCCC)cc2)cc1.Cl.Cl`, the Concentration was 0.88 mM in the assay on Actinomyces viscosus, 8.8 mM in the assay on Streptococcus mutans [4] and 0.005% in the assay on Streptococcus mutans [5]. Further, the MIC with Escherichia coli [1] was 1 µg/mL; against Escherichia coli [2], 1 µg/mL; in the assay on Escherichia coli [3], 0.5 µg/mL; in the assay with Klebsiella pneumoniae, 1 µg/mL; against Proteus mirabilis, 3.9 µg/mL; in the assay on Pseudomonas aeruginosa, 7.8 µg/mL. For the same compound, the MIC against Staphylococcus aureus stood at 0.2 µg/mL. The compound further yielded a Stain index in assay [6] of 10.
Consider `CCCCCCCN=c1ccn(CCCCCCCCCCn2ccc(=NCCCCCCC)cc2)cc1.Cl.Cl`, for which the Concentration is 1.46 mM with Actinomyces viscosus, 0.73 mM in the assay with Streptococcus mutans [4] and 0.004% in the assay with Streptococcus mutans [5]. Further, the MIC was 1 µg/mL in the assay with Escherichia coli [1]; 0.5 µg/mL against Escherichia coli [2]; 0.5 µg/mL in the assay with Escherichia coli [3]; 1 µg/mL against Klebsiella pneumoniae; 7.8 µg/mL against Proteus mirabilis; 7.8 µg/mL against Pseudomonas aeruginosa. Also, in the assay on Staphylococcus aureus, the minimum inhibitory concentration (MIC) was found to be 0.2 µg/mL. In assay [6], the Stain index came out at 10.
In the case of `CCCCCCN=c1ccn(CCCCCCCCCCCCCCn2ccc(=NCCCCCC)cc2)cc1.Cl.Cl`, the Concentration with Actinomyces viscosus stood at 2.8 mM; in the assay on Streptococcus mutans [4] it was 1.4 mM; with Streptococcus mutans [5], 0.004%. The MIC against Escherichia coli [1] was found to be 0.5 µg/mL; against Escherichia coli [2], 1 µg/mL; in the assay with Escherichia coli [3], 0.5 µg/mL; with Klebsiella pneumoniae, 1 µg/mL; against Proteus mirabilis it was 3.9 µg/mL; against Pseudomonas aeruginosa it was 3.9 µg/mL. This compound also came in with an MIC with Staphylococcus aureus of 0.5 µg/mL. Moreover, the Stain index in assay [6] came out at 1.
Take `Br.Br.CCCCCCCCCN=c1ccn(CCCCCCCCCCn2ccc(=NCCCCCCCCC)cc2)cc1`: the Concentration with Actinomyces viscosus is 2.7 mM; in the assay with Streptococcus mutans [4] it was 1.35 mM; with Streptococcus mutans [5] it was 0.004%. The minimum inhibitory concentration (MIC) was found to be 3.9 µg/mL in the assay with Escherichia coli [1]; 2 µg/mL with Escherichia coli [2]; 3.9 µg/mL with Escherichia coli [3]; 3.9 µg/mL against Klebsiella pneumoniae; 3.9 µg/mL in the assay with Proteus mirabilis; 3.9 µg/mL in the assay on Pseudomonas aeruginosa. Besides, it took 2 µg/mL to inhibit growth with Staphylococcus aureus (MIC). The compound also had a Stain index in assay [6] of 1.
Take `Br.Br.CCCCCCCCCN=c1ccn(CCCCCCCn2ccc(=NCCCCCCCCC)cc2)cc1`: the Concentration in the assay with Actinomyces viscosus turned out to be 7.16 mM; with Streptococcus mutans [4], 2.86 mM; in the assay on Streptococcus mutans [5], 0.004%. The MIC was found to be 2 µg/mL against Escherichia coli [1]; 1 µg/mL with Escherichia coli [2]; 2 µg/mL against Escherichia coli [3]; 2 µg/mL against Klebsiella pneumoniae; 3.9 µg/mL against Proteus mirabilis; 15.6 µg/mL in the assay with Pseudomonas aeruginosa. Besides, the MIC against Staphylococcus aureus worked out at 0.5 µg/mL. For the same compound, the Stain index in [6] was 1.
Regarding `Br.Br.c1cn(CCCCCCCn2ccc(=NC3CCCCC3)cc2)ccc1=NC1CCCCC1`, the MIC against Escherichia coli [1] was 125 µg/mL; against Escherichia coli [2], above 125 µg/mL; against Escherichia coli [3], above 125 µg/mL; against Klebsiella pneumoniae it was above 125 µg/mL; in the assay on Proteus mirabilis, above 125 µg/mL; against Pseudomonas aeruginosa it was 125 µg/mL. The same compound yielded an MIC with Staphylococcus aureus of 7.8 µg/mL. The compound also came in with a Concentration in the assay on Streptococcus mutans [5] above 1%.
With `Br.Br.CCCCC(CC)CN=c1ccn(CCCCn2ccc(=NCC(CC)CCCC)cc2)cc1` (stereo not given), the MIC in the assay with Escherichia coli [1] is 7.8 µg/mL; against Escherichia coli [2], 62.5 µg/mL; with Escherichia coli [3] it was 31.3 µg/mL; against Klebsiella pneumoniae it was above 125 µg/mL; against Proteus mirabilis, above 125 µg/mL; in the assay on Pseudomonas aeruginosa it was 125 µg/mL. This compound also yielded an MIC with Staphylococcus aureus of 1 µg/mL. The compound further gave a Concentration in the assay on Streptococcus mutans [5] above 1%.
In the case of `Br.Br.CCCCC(CC)CN=c1ccn(CCCCCCCn2ccc(=NCC(CC)CCCC)cc2)cc1` (stereo not given), the MIC in the assay on Escherichia coli [1] was 3.9 µg/mL; in the assay on Escherichia coli [2], 3.9 µg/mL; with Escherichia coli [3], 3.9 µg/mL; against Klebsiella pneumoniae it was 7.8 µg/mL; in the assay on Proteus mirabilis it was above 125 µg/mL; in the assay with Pseudomonas aeruginosa it was 125 µg/mL. In the assay on Staphylococcus aureus, this compound displayed a minimal inhibitory concentration (MIC) of 0.5 µg/mL. The compound also came in with a Concentration in the assay with Streptococcus mutans [5] above 1%.
For the compound `Br.Br.CCCCCCN=c1ccn(CCCCCCCCCn2ccc(=NCCCCCC)cc2)cc1`, the minimal inhibitory concentration (MIC) against Escherichia coli [1] came to 2 µg/mL; against Escherichia coli [2], 2 µg/mL; in the assay with Escherichia coli [3], 2 µg/mL; against Klebsiella pneumoniae, 3.9 µg/mL; in the assay on Proteus mirabilis it was 125 µg/mL; against Pseudomonas aeruginosa, 125 µg/mL. Besides, the lowest concentration to inhibit growth against Staphylococcus aureus (MIC) was 0.4 µg/mL. This compound also displayed a Concentration in the assay with Streptococcus mutans [5] above 1%.
Take `Br.Br.c1cn(CCCCCCCCn2ccc(=NC3CCCCC3)cc2)ccc1=NC1CCCCC1`: the minimum inhibitory concentration (MIC) against Escherichia coli [1] was 31.3 µg/mL; in the assay on Escherichia coli [2], 62.5 µg/mL; with Escherichia coli [3], 62.5 µg/mL; against Klebsiella pneumoniae, above 125 µg/mL; in the assay with Proteus mirabilis, above 125 µg/mL; in the assay with Pseudomonas aeruginosa, 250 µg/mL. Further, the minimal inhibitory concentration (MIC) against Staphylococcus aureus was 3.9 µg/mL. In the assay with Streptococcus mutans [5], this compound displayed a Concentration above 1%.
Regarding `Br.Br.c1cn(CCCCn2ccc(=NC3CCCCC3)cc2)ccc1=NC1CCCCC1`, the minimal inhibitory concentration (MIC) was 125 µg/mL against Escherichia coli [1]; 125 µg/mL against Escherichia coli [2]; 125 µg/mL in the assay on Escherichia coli [3]; above 500 µg/mL in the assay on Klebsiella pneumoniae; above 500 µg/mL with Proteus mirabilis; above 500 µg/mL against Pseudomonas aeruginosa. The compound also yielded a minimum inhibitory concentration (MIC) against Staphylococcus aureus of 125 µg/mL. In the assay on Streptococcus mutans [5], this compound had a Concentration above 1%.
Regarding `Br.Br.Clc1ccc(N=c2ccn(CCCCCCCn3ccc(=Nc4ccc(Cl)cc4)cc3)cc2)cc1`, the minimal inhibitory concentration (MIC) against Escherichia coli [1] is 125 µg/mL; in the assay on Escherichia coli [2] it was 3.9 µg/mL; with Escherichia coli [3] it was 3.9 µg/mL; against Klebsiella pneumoniae, above 125 µg/mL; in the assay with Proteus mirabilis it was above 125 µg/mL; against Pseudomonas aeruginosa, above 125 µg/mL. The lowest concentration to inhibit growth in the assay on Staphylococcus aureus (MIC) was 1 µg/mL. Moreover, the Concentration in the assay on Streptococcus mutans [5] is above 1%.
